Bioassay records: PubChem BioAssay, Johns Hopkins Ion Channel Center
Kir21 block = inhibitors of mouse Kir2.1 inward-rectifier potassium channel. HEK293-Kir2.1, FluxOR thallium flux fluorescence; stronger effect = lower value. B-score at 10 µM. P35561. 0.85% of 310,000 active;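 active = fluorescence ratio B-score at or below minus 3 SD of library scores, with starting-brightness B-score within 2 SD, cut at about -4.2 in these data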;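 note: channel flux triggered by added potassium and thallium sulfate stimulus; B-score of peak minus minimum fluorescence over baseline after thallium stimulus; more negative B-score means stronger Kir2.1 block with less thallium influx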
KCNK3 inh = human KCNK3 channel inhibition, primary screen; O14649; CHO-KCNK3 thallium flux, FluxOR fluorescence; stronger effect = lower value; B-score at 10 µM; 0.84% of 340,000 active;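 active = B-score under library mean minus 4 SD, starting fluorescence ratio at most library mean plus 5 SD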;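 note: more negative B-score means stronger inhibition of thallium flux through KCNK3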
KCNK9 inh = human KCNK9 channel inhibition | Q9NPC2 | HEK293 KCNK9, FluxOR thallium flux fluorescence; stronger effect = lower value | B-score at 10 µM | 1.2% of 310,000 active | AID 488922;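 active = ratio B-score over 3 SD below the library mean, with starting fluorescence within 5 SD of its mean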;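 note: negative B-score means less thallium flux so channel inhibition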
Target sequence (Q9NPC2 whole entry, looked up): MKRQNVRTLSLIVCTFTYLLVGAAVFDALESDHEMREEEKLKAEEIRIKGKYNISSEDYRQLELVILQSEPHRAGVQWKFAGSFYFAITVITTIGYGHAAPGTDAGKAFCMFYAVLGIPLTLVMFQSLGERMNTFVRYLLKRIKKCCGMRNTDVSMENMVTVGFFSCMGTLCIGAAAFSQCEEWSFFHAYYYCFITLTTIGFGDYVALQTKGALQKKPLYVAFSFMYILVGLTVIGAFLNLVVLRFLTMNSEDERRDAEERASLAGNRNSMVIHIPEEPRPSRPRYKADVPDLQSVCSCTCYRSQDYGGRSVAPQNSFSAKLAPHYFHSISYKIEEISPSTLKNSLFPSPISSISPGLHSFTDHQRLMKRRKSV
hERG protect = compounds protecting human hERG from proarrhythmic drug block | CHO-hERG, FluxOR thallium flux, dofetilide IC70 present | activation (rescue from dofetilide block), less the hit threshold, % at 10 µM | 0.51% of 310,000 active | AID 1511;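 active = activation above the mean of controls blocked by dofetilide plus 5 SD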;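 note: thallium influx through hERG after potassium depolarization seen as dye fluorescence rise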
KCNQ1 act = potentiators or activators of human KCNQ1 potassium channel; B-score at 10 µM; 0.35% of 310,000 active; CHO-K1 KCNQ1, thallium flux FluxOR fluorescence; stronger effect = higher value; P51787;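 active = fluorescence ratio B-score, a plate-corrected score, at least three library SD, with initial intensity B-score within 5 SD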
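assay system = KCNQ1-transfected CHO-K1 cells | medium = assay buffer with matched DMSO | probe or stimulus = depolarizing K+/Tl+ stimulus, K2SO4 and Tl2SO4 each 12.5 mM in 5x stock | dosing = single dose | incubation = dye 90 min, compound 20 min, room temperature | detection = kinetic FluxOR fluorescence, 10 s baseline plus 110 s post-stimulus | evaluation = ratio B score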
KCNQ1 inh = inhibitors of human KCNQ1 potassium channel | CHO-K1 KCNQ1, FluxOR thallium flux fluorescence; stronger effect = higher value | 1.3% of 310,000 active | P51787 | B-score at 10 µM;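 active = compounds whose thallium flux B-score, printed positive for inhibition, exceeds three library SD while starting fluorescence stays within three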;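 note: channel opened by potassium depolarization with thallium stimulus after 20 min compound exposure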
KCNK3 confirm = human KCNK3 channel inhibition, confirmation assay; shares compounds with KCNK3 inh; CHO-KCNK3 thallium flux, FluxOR fluorescence; 0% buffer, 100% carvedilol maximal block; AID 651638; 99% of 2,400 active; ratio percent of control, % at 10 µM;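 active = ratio percent of control, averaged over triplicates, above buffer control mean plus 5 SD, cut at about 64% in these data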;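 note: ratio is the fluorescence rise from min to max over baseline after thallium stimulus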
KCNK3 noninduced = counter-screen for KCNK3 inhibitors: effect in non-induced cells. shares compounds with KCNK3 inh. non-induced KCNK3 parental cells, FluxOR thallium flux; stronger effect = lower value. thallium flux ratio (lower = more inhibition) at 10 µM. 40% of 2,400 active. AID 651747;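 active = thallium flux ratio, averaged over three wells, more than 5 SD below the buffer control mean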;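 note: host cells are CHO cells without KCNK3 induction; ratio is peak minus trough fluorescence over baseline then normalized to buffer controls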
* marks the source's active call; other numbers are inactive results; i = inactive; / = no result given. Rows were chosen to be rich in hits. Some 3.7% of all compounds tested hit in one or more screens of this group.

SMILES	Kir21 block	KCNK3 inh	KCNK9 inh	hERG protect	KCNQ1 act	KCNQ1 inh	KCNK3 confirm	KCNK3 noninduced
CN(C)c1ccc(/C=C/C(=O)c2cc(Cl)ccc2O)cc1	0.21	-13.3*	i	-7.5	i	i	106.3*	i
CCOc1ccc(C(=O)Nc2ccc(N3CCN(C(C)=O)CC3)cc2)cc1[N+](=O)[O-]	1.42	i	i	-8.3	i	i	/	/
C=CCOc1ccc(/C=C/C(=O)OCC(=O)Nc2c(C)n(C)n(-c3ccccc3)c2=O)cc1	0.7	i	i	-8.6	i	i	/	/
COc1ccc(CCCc2nnc(SCC(=O)Nc3ccc(C)c(C)c3)o2)cc1	-0.41	i	i	-7.0	i	i	/	/
COC(=O)Cn1cnc2c1c(=O)n(C)c(=O)n2C	-0.74	i	i	-3.6	i	i	/	/
Cc1cccc(C(CC(=O)NCc2ccco2)c2ccccc2)c1O (stereo not given)	0.01	-9.03*	i	-18.1	i	i	110.3*	i
COc1ccc(OC)c(N/C(=N/C(=S)Nc2ccccc2)Nc2nc(C)cc(C)n2)c1	-0.71	i	i	-6.4	i	i	/	/
COc1ccccc1C(=O)N(CCC1CCCN1C)c1nc2ccccc2s1 (stereo not given)	-2.02	i	i	-11.0	i	i	/	/
Cc1nn(C(C)(C)C)c(OC(=O)c2cccs2)c1Sc1ccccc1	-0.01	-12.2*	-8.06*	-7.6	i	i	101.0*	i
Cc1ccc(S(=O)(=O)N(C)c2ccc(OCc3cccc(C)c3)cc2)cc1	0.2	-9.31*	i	-14.2	i	i	108.0*	0.155*
CCn1c2ccccc2c2cc(NC(=O)c3ccco3)ccc21	0.23	-9.45*	i	-4.0	i	i	114.3*	i
Cc1cccc(-c2noc(CN(C(=O)c3ccc(Br)o3)C(C)C)n2)c1	-1.15	i	i	-10.4	i	i	/	/
COc1ccccc1-c1c(C)oc2c(CN3CCN(CCO)CC3)c(O)ccc2c1=O	0.99	-19.8*	i	-10.9	i	i	59.0*	i
Cc1cc(C(=O)CSc2n[nH]c(-c3ccccc3F)n2)c(C)n1Cc1cccs1	-3.24	-10.2*	i	-11.7	i	i	91.7*	i
CC1CCN(C(=O)c2ccc(-c3ccccc3Cl)o2)CC1	-1.65	-9.18*	i	-19.8	i	i	122.7*	0.14*
O=C1OC(c2ccccc2)(c2ccccc2)c2ccccc21	/	-12.5*	/	/	/	/	107.0*	i
Cc1ccc(NC(=O)CCN2CCC(C(N)=O)CC2)cc1	0.02	i	i	-4.4	i	i	/	/
O=C(c1cccs1)c1cn(CC(=O)N2CCc3ccccc3C2)c2ccccc12	-0.5	-10.6*	i	-9.8	i	i	80.3*	i
CCOc1ccc(NC(=O)CSc2nnc(C3CC3)n2C)cc1	-1.08	i	i	-4.9	i	i	/	/
O=C(/C=C/c1ccc(N2CCCCC2)c([N+](=O)[O-])c1)c1ccc(O)cc1	1.51	-11.2*	-7.76*	-8.5	i	i	123.3*	i
CCCCCCCCc1nnc(N)s1	-0.67	i	i	-7.6	i	i	/	/
Cc1ccc(C2CC(c3ccc(Cl)cc3)=NNC2=O)cc1 (stereo not given)	0.01	i	i	-5.4	i	i	/	/
CC1CC1C(=O)N(C)CC(=O)Nc1ccccc1Br (stereo not given)	/	i	/	/	/	/	/	/
CC(C)Cn1c(N)c(C(=O)COC(=O)c2cc(F)cc(F)c2)c(=O)n(C)c1=O	-0.35	i	i	-20.4	i	i	/	/
Cc1cccc(-c2noc(CN(C(=O)c3c(-c4ccccc4Cl)noc3C)C(C)C)n2)c1	/	-11.6*	/	/	/	/	113.3*	i
SMILES	Kir21 block	KCNK3 inh	KCNK9 inh	hERG protect	KCNQ1 act	KCNQ1 inh	KCNK3 confirm	KCNK3 noninduced
CCCCOc1ccc(C(=O)NN2CCOCC2)cc1	-1.14	i	i	-10.7	i	i	/	/
O=C(Nc1cccc(NC(=O)c2ccccc2Cl)c1)c1ccco1	1.42	-8.74*	i	-10.4	i	i	98.3*	i
CC1Cc2ccccc2N1C(=O)Cn1cnc2c1c(=O)n(C)c(=O)n2C (stereo not given)	-0.4	i	i	-8.9	i	i	/	/
C=CS(=O)(=O)c1sc(Cl)c(N2CCOCC2)c1[N+](=O)[O-]	-9.46*	-8.98*	i	-0.7	11*	i	125.3*	0.122*
NC(=O)C1CCN(C(=O)c2ccco2)CC1	-0.91	i	i	-1.1	i	i	/	/
COC(=O)c1cn(CCOc2ccc(C)cc2)c2ccccc12	-1.18	-8.93*	i	-5.0	i	i	108.0*	i
Cc1ccc(O)c(NC(=O)C2CCCN2C(=O)OCc2ccccc2)c1 (stereo not given)	-1.25	i	i	-9.3	i	i	/	/
CCc1cccc(NC2c3ccccc3C(=O)N2c2cccnc2)c1 (stereo not given)	-1.38	-10.6*	i	-13.3	i	i	100.3*	i
C#CCN1C(C)=C(C(=O)OC)C(c2cccc([N+](=O)[O-])c2)C(C(=O)OCC)=C1C (stereo not given)	/	-12.1*	/	/	/	/	109.0*	i
Cc1cccc(OCCCn2c(=O)sc3ccccc32)c1	0.04	i	i	-11.6	i	i	/	/
CCCC(CCC)C(=O)Nc1cccc(-c2cn3c(n2)SCC3)c1	0.99	-8.72*	i	-6.4	i	i	99.3*	i
CSc1nc(C)c(C(=O)C[n+]2ccccc2)cc1C#N	-1.14	i	i	-9.2	i	i	/	/
CCN(CC)CCNC(=O)c1ccc(NC(=O)COc2ccc3c(c2)CCC3)cc1	/	i	/	/	/	/	/	/
COc1ccccc1NC(=O)c1ccc(-c2nn(C)c(=O)c3ccccc23)cc1	0.16	-9.94*	i	-19.0	i	i	96.0*	i
CCn1c(O)c(N=NC(=O)CNC(=O)c2ccccc2F)c2ccccc21	0.05	i	i	-3.7	i	i	/	/
N#Cc1cc(-c2ccc(Cl)cc2)cn(Cc2c(Cl)cccc2Cl)c1=O	-0.15	i	i	-8.5	i	i	/	/
Cc1ccc(OCCn2cc(C#N)c3ccccc32)cc1	1.05	-9.5*	i	-6.5	i	i	100.7*	0.152*
COc1ccccc1N1CCN(C(=O)CSc2nc3ccccc3[nH]2)CC1	0.96	i	i	-11.1	i	i	/	/
